KCNK3 block: human KCNK3 channel inhibitors, primary screen, CHO cells, FluxOR thallium flux, B-score; B-score at 10 µM; 340,000 tested, 0.84% active; Potassium channel subfamily K member 3 (Homo sapiens), O14649; FluxOR fluorescence; hits give low values;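 active means B-score under library mean minus 4 SD, starting fluorescence ratio at most library mean plus 5 SD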;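 further: more negative B-score means stronger inhibition of thallium flux through KCNK3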
KCNQ1 pot: potentiators or activators of KCNQ1 channel, primary screen, cell-based, thallium flux, high-throughput; CHO-K1 KCNQ1, thallium flux FluxOR fluorescence; hits give high values; B-score at 10 µM; 310,000 tested, 0.35% active;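 active means fluorescence ratio B-score, a plate-corrected score, at least three library SD, with initial intensity B-score within 5 SD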
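Assay system: CHO-K1 cells stably expressing KCNQ1; Medium: assay buffer with matched DMSO; Also added: K+/Tl+ depolarizing stimulus; Dosing: single dose; Timing: dye 90 min, compound 20 min, room temperature; Measured by: kinetic FluxOR thallium fluorescence, 10-s 1-Hz baseline, 110-s post-stimulus read; Read-out: peak-minus-minimum fluorescence over initial fluorescence, negative-control normalized, B-scored.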
KCNK9 inh: KCNK9 potassium channel inhibitors, primary screen, HEK293 cells, thallium flux | B-score at 10 µM | Potassium channel subfamily K member 9 (Homo sapiens), Q9NPC2 | AID 488922, 2010 | FluxOR thallium flux fluorescence; hits give low values | 310,000 tested, 1.2% active;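 active means ratio B-score over 3 SD below the library mean, with starting fluorescence within 5 SD of its mean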;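 further: negative B-score means less thallium flux so channel inhibition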
Kir21 inh: inhibitors of mouse Kir2.1 inward-rectifier potassium channel. 310,000 tested, 0.85% active. B-score at 10 µM. AID 1672, 2009. HEK293-Kir2.1, FluxOR thallium flux fluorescence; hits give low values;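 active means fluorescence ratio B-score at or below minus 3 SD of library scores, with starting-brightness B-score within 2 SD, cut at about -4.2 in these data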;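 further: channel flux triggered by added potassium and thallium sulfate stimulus; B-score of peak minus minimum fluorescence over baseline after thallium stimulus; more negative B-score means stronger Kir2.1 block with less thallium influx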
KCNQ1 inh: inhibitors of human KCNQ1 channel, primary screen, cell-based, thallium flux, high-throughput; 310,000 tested, 1.3% active; B-score at 10 µM; CHO-K1 KCNQ1, FluxOR thallium flux fluorescence; hits give high values;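 active means compounds whose thallium flux B-score, printed positive for inhibition, exceeds three library SD while starting fluorescence stays within three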;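 further: channel opened by potassium depolarization with thallium stimulus after 20 min compound exposure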
hERG rescue: hERG rescue from dofetilide block, primary screen, cell-based, CHO-hERG, FluxOR thallium flux, dofetilide IC70 | Voltage-gated inwardly rectifying potassium channel KCNH2 (Homo sapiens), Q12809 | dofetilide IC70 present | activation (rescue from dofetilide block), less the hit threshold, % at 10 µM | 310,000 tested, 0.51% active | AID 1511, 2009;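 active means activation above the mean of controls blocked by dofetilide plus 5 SD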;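 further: thallium influx through hERG after potassium depolarization seen as dye fluorescence rise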
Large screens that a line does not name were inactive. A selection: hits, their analogues and other compounds. The true share with any hit is near 3.8%.

O=C(CCc1cccc(Cl)c1)N1CCCC(Nc2ccccc2)C1 (stereo not drawn)	Kir21 inh -6.89
COc1ccc(-n2cnc3ccccc3c2=O)c([N+](=O)[O-])c1	hERG rescue 5.5
CCOC(=O)C1=C(C)N=C2SCCC(=O)N2C1c1ccc(C(=O)OC)cc1 (stereo not drawn)	none
OCCC#Cc1ccc(CN2CCN(Cc3ccccc3)C(CCO)C2)cc1 (stereo not drawn)	none
CCn1cc(CCC(=O)NC(C)c2ccccc2)c2ccccc21 (stereo not drawn)	Kir21 inh -6.1
O=C(COC(=O)c1c2c(nc3ccccc13)/C(=C\c1ccco1)CC2)NC1CCCC1	KCNK3 block -9.39 (no result: KCNQ1 pot, KCNK9 inh, Kir21 inh, KCNQ1 inh, hERG rescue)
CCCCNCC#CCOc1cc(C)ccc1C(C)C	Kir21 inh -4.69
O=c1c2cc(Br)ccc2nc(-c2cccc(C(F)(F)F)c2)n1O	KCNQ1 pot 99, hERG rescue 73
Cc1ccc(S(=O)(=O)N2CCN(C(=O)COC(=O)Cc3cccc(C(F)(F)F)c3)CC2)c(C)c1	none
CCN(CC)S(=O)(=O)c1cccc(C(=O)NC(Cc2c[nH]c3ccccc23)c2nnc3n2CCCCC3)c1 (stereo not drawn)	none
O=C(NCc1cccnc1)Nc1cccc(F)c1	KCNK9 inh -7.8
CCC(OC(=O)c1nsc(Cl)c1Cl)C(=O)NCCc1ccccc1 (stereo not drawn)	none
COc1ccc(S(=O)(=O)N2CCCC2C(=O)Nc2nnc(-c3cccnc3)s2)cc1 (stereo not drawn)	hERG rescue 7.5
O=C(Cc1cccs1)NCc1ccc(Cl)cc1Cl	none
CCC(Cc1ccccc1)NC(=O)CCc1ccccc1 (stereo not drawn)	Kir21 inh -5.1
O=C(Nc1ncc(Cc2ccc(SC(F)F)cc2)s1)c1ccc(OC(F)F)cc1	none
CN(C(=O)c1cc2n(n1)C(C(F)(F)F)CC(c1ccco1)N2)c1ccccc1 (stereo not drawn)	KCNK9 inh -6.69
O=C(CSCc1ccc(Cl)cc1)Nc1ccccc1O	none
O=C(NCCc1ccccc1)C(=O)NCC1CCNCC1	hERG rescue 4.6 (no result: KCNK3 block)
CC(C)CC(=O)Nc1nnc(CSCc2ccc(F)cc2)s1	none
CCn1c(=N)c(S(=O)(=O)c2ccc(C)cc2)cc2c(=O)n3ccccc3nc21	none (no result: KCNK3 block)
O=C(NC(=S)Nc1ccccn1)c1cc(-c2ccccc2)nc2ccccc12	KCNQ1 pot 8
Cc1ccc(-c2ccc(/C=C(\C#N)C(N)=S)n2C)cc1	KCNQ1 inh 6
CCOC(=O)C1C(=O)C=C(c2ccc([N+](=O)[O-])cc2)CC1c1ccccc1 (stereo not drawn)	KCNQ1 inh 6
CCN1/C(=C/c2cc[n+](CCCS(=O)(=O)[O-])c3ccccc23)Sc2ccccc21	none
Cc1ccccc1C(=O)N/N=C1\SCC(=O)N1Cc1ccco1	none
N#Cc1ccccc1CSc1nnc(Cc2ccccc2)o1	none
Cn1c(-c2ccc3c(c2)OCO3)cnc1NCc1ccccc1	Kir21 inh -6
Cc1ccccc1OCCNc1cc(N2CCCCC2)ccc1[N+](=O)[O-]	KCNK9 inh -7
COc1cc(-c2nc(C(=O)NC3CCCCC3)cc3c2[nH]c2ccccc23)cc(OC)c1OC	none
CC1CC(C)CN(CCOc2ccccc2-c2ccccc2)C1 (stereo not drawn)	Kir21 inh -6.33
COc1ccc(N2CCN(S(=O)(=O)c3ccc4c(c3)CCCC4)CC2)c([N+](=O)[O-])c1	KCNQ1 inh 7
CCc1ccccc1Nc1ncnc2ccccc12	none

Assay outcomes (PubChem BioAssay)
